In publication PMC3880591 (Journal of medicinal chemistry, 2013):
Like-named read-outs stand apart in the source and are kept apart here.

Key:
Male Sprague Dawley rats = assay: Intracranial self-stimulation; format: in vivo, rat; conditions: i.p., measured for 1 hr; for Effect on ICSS thresholds: butorphan 0.25-4.0 mg/kg, 8 1.0-30.0 mg/kg
Procedure, shortened: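 Rats carried monopolar electrodes in the medial forebrain bundle (lateral hypothalamus). They were trained on FR1 at 141 Hz (500 ms trains) by the rate-frequency method until thresholds were stable (±10%, 4 days); N=6 per cohort. Baseline was the mean of the last two of three 15-min functions. Ascending i.p. doses were given in 20% DMSO/water or 0.9% saline, then four 15-min trials. Output was percent of baseline, by two-way repeated-measures ANOVA with Tukey.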

rats = conditions: ref 10b; cited from earlier work
[1] = tested on: morphine dependent monkeys; conditions: more potent (in contrast to cyclorphan); cited from earlier work
mice = conditions: cited from earlier work
human KOR [2] = biological target: T1, human KOR (Homo sapiens, UniProt P41145); conditions: cited from earlier work
T1 sequence (P41145 whole entry): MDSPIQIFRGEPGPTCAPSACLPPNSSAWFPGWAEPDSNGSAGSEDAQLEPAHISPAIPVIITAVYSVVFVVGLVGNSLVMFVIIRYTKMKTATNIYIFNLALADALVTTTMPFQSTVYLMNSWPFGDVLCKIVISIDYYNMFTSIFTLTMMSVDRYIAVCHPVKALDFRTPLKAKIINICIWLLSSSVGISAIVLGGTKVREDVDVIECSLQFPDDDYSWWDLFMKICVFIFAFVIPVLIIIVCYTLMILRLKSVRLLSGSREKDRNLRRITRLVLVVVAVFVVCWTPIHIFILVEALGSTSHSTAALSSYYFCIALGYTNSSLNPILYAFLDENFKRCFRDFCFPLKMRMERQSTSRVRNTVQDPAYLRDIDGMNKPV

human MOR [3] = biological target: T2, human MOR (Homo sapiens, UniProt P35372); conditions: from [35S]GTPγS stimulation and inhibition data; cited from earlier work
T2 sequence (P35372 whole entry): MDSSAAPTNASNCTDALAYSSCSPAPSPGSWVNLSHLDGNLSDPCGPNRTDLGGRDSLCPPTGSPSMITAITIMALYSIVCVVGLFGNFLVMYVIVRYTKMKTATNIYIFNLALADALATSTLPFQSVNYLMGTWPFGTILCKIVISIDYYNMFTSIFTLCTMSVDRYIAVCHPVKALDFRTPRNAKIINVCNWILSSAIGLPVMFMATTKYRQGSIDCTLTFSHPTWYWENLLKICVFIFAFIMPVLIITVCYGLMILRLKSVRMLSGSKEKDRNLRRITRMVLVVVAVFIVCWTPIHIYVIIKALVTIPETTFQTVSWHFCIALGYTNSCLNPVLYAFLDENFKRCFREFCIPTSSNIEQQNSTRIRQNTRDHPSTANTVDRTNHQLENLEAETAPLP

human KOR [4] = biological target: T1, human KOR; conditions: from [35S]GTPγS stimulation and inhibition data; cited from earlier work
human MOR [5] = biological target: T2, human MOR; assay: Stimulation/inhibition of [35S]GTPγS binding mediated by the MOR; format: biochemical; conditions: from [35S]GTPγS stimulation and inhibition data
Procedure, shortened: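 Membranes from CHO cells stably expressing human MOR (7.5 μg protein/tube) were incubated 60 min at 30 °C with 12 test compound concentrations in 50 mM Tris–HCl, 3 mM MgCl2, 100 mM NaCl, 0.2 mM EGTA, pH 7.4, plus 3 μM GDP and 80 pmol [35S]GTPγS. Antagonist mode used 200 nM DAMGO. Nonspecific binding was defined with 10 μM GTPγS. Filter-bound counts were given as % stimulation over basal; at least three experiments in triplicate.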

human KOR [6] = biological target: T1, human KOR; assay: Stimulation/inhibition of [35S]GTPγS binding mediated by the KOR; format: biochemical; conditions: from [35S]GTPγS stimulation and inhibition data
Procedure, shortened: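 CHO membranes stably expressing human KOR (15 μg protein/tube) were incubated 60 min at 30 °C with 12 concentrations of test compound in 50 mM Tris–HCl, 3 mM MgCl2, 100 mM NaCl, 0.2 mM EGTA, pH 7.4, with 3 μM GDP and […] [35S]GTPγS. Antagonism was tested against 30 nM U50,488. Nonspecific binding used 10 μM GTPγS. After filtration and counting, results were expressed as % stimulation over basal; ≥3 experiments, triplicate.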

rhesus monkeys = conditions: cited from earlier work

## Oc1ccc2c(c1)[C@@]13CCCC[C@H]1[C@@H](C2)N(CC1CCC1)CC3 [Butorphan]
Male Sprague Dawley rats; 4.0 mg/kg
  Effect on maximum rates of responding: significantly decreased rates of responding
Male Sprague Dawley rats
  Effect on ICSS thresholds: no significant effect
rats
  Antinociception in the warm-water tail flick test: full antinociception
[1]
  Potency in suppressing abstinence: 40 times

## CCNc1nc2cc3c(cc2s1)C[C@@H]1[C@@H]2CCCC[C@]32CCN1CC1CC1 [Compound 1c]
mice
  Effect on morphine sensitization: inhibited morphine sensitization

## COc1ccc2c(c1)[C@]13CCN(CC4CC4)[C@H](C2)[C@@H]1Cc1sc(N)nc1C3 [Compound 7]
Human KOR [2]; ratio of Ki values
  Selectivity δ/κ: 7
Human MOR [3]
  Pharmacological properties at the MOR (agonist/antagonist): agonist and antagonist properties
Human KOR [4]
  Pharmacological properties at the KOR (agonist/antagonist): full agonists

## Nc1nc2c(s1)C[C@H]1[C@H]3Cc4ccc(O)cc4[C@@]1(CCN3CC1CC1)C2 [Compound 8]
Male Sprague Dawley rats
  Effect on ICSS thresholds: no significant effect
Human KOR [2]; read-out: Ki [3H]U69,593 (κ), CHO membranes, human KOR, ± SEM
  Ki: 0.072 ± 0.0039 nM
Human KOR [4]
  Pharmacological properties at the KOR (agonist/antagonist): both agonist and antagonist properties

## COc1ccc2c(c1)[C@]13CCN(CC4CC4)[C@H](C2)[C@@H]1Cc1sc(NC(C)=O)nc1C3 [Compound 10, 6,7-(2-N-Acetyl)aminothiazolo-N-cyclopropylmethyl-3-methoxymorphinan]
Human MOR [5]
  Pharmacological properties at the MOR (agonist/antagonist): agonist and antagonist properties
Human KOR [6]
  Pharmacological properties at the KOR (agonist/antagonist): full agonists

## CNc1nc2c(s1)C[C@H]1[C@H]3Cc4ccc(OC)cc4[C@@]1(CCN3CC1CC1)C2 [Compound 11, 6,7-(2-N-Methyl)aminothiazolo-N-cyclopropylmethyl-3-methoxymorphinan]
Human MOR [5]
  Pharmacological properties at the MOR (agonist/antagonist): agonist and antagonist properties
Human KOR [6]
  Pharmacological properties at the KOR (agonist/antagonist): full agonists

## Oc1ccc2c(c1)[C@@]13CCCC[C@H]1[C@@H](C2)N(CC1CC1)CC3 [Cyclorphan]
Rhesus monkeys
  Effect on cocaine self-administration: reduced cocaine self-administration
rats
  Antinociception in the warm-water tail flick test: partial effect
